Measured values of several laboratories.
Observed: metabolic stability
Species: rat
Medium: liver microsomes

N#Cc1ccc(C[C@H](Nc2nnc(-c3ccc(Br)cc3)s2)C(=O)N2CCc3ccccc32)cc1  half-life (10 µM; pH 7.4): 15 min
Cc1[nH]c(C)c(S(=O)(=O)Nc2ccc(C(F)(F)F)c(Cl)c2Cl)c1C(=O)N1CCC(F)(F)C1  half-life: 32 min
NCc1ccc(-c2nn(Cc3ccccc3)c3ccccc23)o1  half-life: 85 min
N#Cc1ccc(C[C@H](Nc2nnc(-c3cccc(F)c3)s2)C(=O)N2CCc3ccccc32)cc1  half-life (10 µM; pH 7.4): 47 min
OCc1ccc(-c2nn(Cc3ccccn3)c3cccnc23)o1  half-life (1 µM; pH 7.4): > 30 min
N#Cc1ccc(C[C@H](NC(=O)c2cc3ccc(F)cc3[nH]2)C(=O)N2CCc3ccccc32)cc1  half-life (10 µM; pH 7.4): 105 min
COc1cc(-c2cc(C(C)=O)n3ccccc23)c(OC)cc1Cn1ccnc1  half-life (1 µM; pH 7.4): 94.3 min
CCN(CC)Cc1ccc2cc(COC(=O)Nc3ccc(C(=O)NO)cc3)ccc2c1  half-life (pH 7.4): 92.9 min
COc1cnccc1Cn1nc(-c2ccc(CO)o2)c2ccccc21  half-life (1 µM; pH 7.4): 7 min
C=CCn1c(=O)c2cnc(Nc3ccc(N4CCN(C)CC4)cc3)nc2n1-c1ccc2c(n1)[C@@](O)(CC)CC2  half-life: 79 min
O=C(Nc1ccc(OC(F)(F)Cl)cc1)c1cnc(N2CC[C@@H](O)C2)c(-c2ccn[nH]2)c1  half-life (1 µM; pH 7.4): 179 min
COc1ncccc1Cn1nc(-c2ccc(CO)o2)c2ccccc21  half-life (1 µM; pH 7.4): 6 min
N#Cc1ccc(C[C@H](Nc2nnc(-c3ccc(Br)cc3)o2)C(=O)N2CCc3ccccc32)cc1  half-life (10 µM; pH 7.4): 27 min
